DNMT1 block: blocks human DNA methyltransferase DNMT1. DNMT1 molecular beacon, Hinp1I cleavage, fluorescence. 360,000 tested, 0.83% active. inhibition (reported as % activation of signal), % at 10 µM. P26358. AID 588458; in the data active = inhibition above about 50%
SUMO1-SIM PPI: modulators of human SUMO1-mediated protein-protein interactions. P63165. SUMO1 binding to a labelled peptide, TR-FRET, 1 h. inhibition, % at 20 µM. 360,000 tested, 0.33% active. AID 602429; in the data active = inhibition above about 37%
Target sequence (P63165 whole entry, looked up): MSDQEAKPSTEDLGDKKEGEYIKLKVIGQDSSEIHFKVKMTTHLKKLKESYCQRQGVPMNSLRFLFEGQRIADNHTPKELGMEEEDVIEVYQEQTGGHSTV
CSN inh: inhibitors of human CSN-mediated cullin deneddylation; inhibition, % at 12.5 µM; Purified CSN, SCF-Nedd8-OG deneddylation, fluorescence polarization; AID 651999; 360,000 tested, 0.38% active;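 active = pattern-corrected inhibition above about 35%, with an unprinted fluorescence ratio check between 0.5 and 1.5, limit read from the data, passing the limit was not always enough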
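Assay system: purified human Csn5 enzyme expressed in HEK293T cells; Input: 0.24 nM Csn5 enzyme, final concentration; Reagent: 10 nM SCFSkp2-Nedd8OG; Compound dosing: 12.5 µM single point; Times: reaction 90 min, room temperature; Technique: fluorescence polarization readout.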
LMPTP block: LMPTP (human) inhibition; inhibition, % at 20 µM; 360,000 tested, 0.22% active; recombinant LMPTP-A, OMFP fluorogenic substrate, fluorescence intensity; P24666; AID 651560;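 active = compounds that cut the enzyme signal by at least half of the control window in the single-dose screen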
Target sequence (P24666 whole entry, looked up): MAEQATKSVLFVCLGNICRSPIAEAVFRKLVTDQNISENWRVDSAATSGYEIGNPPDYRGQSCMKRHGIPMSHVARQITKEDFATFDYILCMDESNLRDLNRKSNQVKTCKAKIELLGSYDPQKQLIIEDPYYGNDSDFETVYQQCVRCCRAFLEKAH
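Test system: LMPTP-A, protein tyrosine phosphatase of low molecular weight; Input: 0.625 nM enzyme; Incubation: 50 min dark incubation at room temperature; Signal: endpoint fluorescence intensity from OMFP dephosphorylation; Read-out basis: % inhibition versus control wells.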
STEP inh: blocks human striatal-enriched tyrosine phosphatase; inhibition, % at 20 µM; P54829; AID 588621; 360,000 tested, 0.25% active; recombinant STEP, OMFP fluorogenic substrate, fluorescence;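 active = inhibition at 20 µM, scaled per plate between control wells, above about 37%, limit read from the data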
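material = STEP tyrosine phosphatase | reagent = fluorogenic phosphatase substrate OMFP at 25 µM final | doses = single compound dose of 20 µM, 1% DMSO final | schedule = 20 min reaction, room temperature, in the dark | measured by = fluorescence, 480/540 nm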
Scp-1 inhibitor: inhibitors of human Scp-1 phosphatase; Q9GZU7; 340,000 tested, 0.88% active; inhibition, % at 20 µM; Recombinant Scp1, phosphopeptide, malachite green phosphate absorbance;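 active = inhibition above about 50% at 20 µM, limit read from the data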
Target sequence (Q9GZU7 76-261 limits assumed): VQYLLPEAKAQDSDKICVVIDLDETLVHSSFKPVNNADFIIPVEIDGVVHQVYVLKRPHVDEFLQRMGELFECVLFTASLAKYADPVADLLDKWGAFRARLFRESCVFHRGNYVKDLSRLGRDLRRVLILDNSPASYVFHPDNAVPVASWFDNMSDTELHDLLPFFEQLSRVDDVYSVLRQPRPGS
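Test system: SCP-1 phosphatase catalytic domain, residues 76-261; measured by: colorimetric phosphate reagent with accelerator and stabiliser, absorbance at 630 nm; timing: enzyme reaction 45 min at room temperature, colour 5 min, stabilisation 30 min; also added: Phosphorylated 17-residue peptide substrate; compound dosing: one concentration, 20 µM, with 1.0% DMSO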
Hits are given with their value; ! = not active in a repeat. Shown are actives, neighbours in structure and some others; about 1.9% of the full set was active somewhere.

Screening COC(=O)c1cc(OC)c(OC)cc1NC(=O)CCN1C(=O)C2CCCCC2C1=O (stereo not drawn) returned DNMT1 block inactive, SUMO1-SIM PPI inactive, CSN inh inactive, LMPTP block inactive and STEP inh inactive.
For CC1(C(=O)NS(=O)(=O)Cc2ccccc2)CCN1C(=O)c1ccc(C2CCCCC2)cc1 (stereo not drawn) the results were DNMT1 block inactive, SUMO1-SIM PPI inactive, CSN inh inactive, LMPTP block inactive and STEP inh inactive.
For O=C(CCl)Nc1cccc(S(=O)(=O)NC2=NCCC2)c1 the results were DNMT1 block inactive, SUMO1-SIM PPI inactive, CSN inh inactive, LMPTP block inactive, STEP inh inactive and Scp-1 inhibitor inactive.
`O=C1Cc2ccccc2C(=O)N1` gave SUMO1-SIM PPI inactive, CSN inh 35 and LMPTP block inactive.
`COc1ccc(N=Cc2c(O)[nH]c3ccccc23)cc1` gave DNMT1 block inactive, SUMO1-SIM PPI inactive, CSN inh inactive, LMPTP block inactive, STEP inh inactive and Scp-1 inhibitor inactive.
Screening Cn1cccc1/C=N/NC(=O)c1cc2ccccc2cc1O returned DNMT1 block inactive, SUMO1-SIM PPI inactive, CSN inh inactive, LMPTP block inactive, STEP inh inactive and Scp-1 inhibitor inactive.
C=CCn1c(=O)[nH]c2nc3cc(N=CN(C)C)c(C)cc3nc2c1=O was read as DNMT1 block inactive, SUMO1-SIM PPI inactive, CSN inh inactive, LMPTP block inactive, STEP inh inactive and Scp-1 inhibitor inactive.
Screening Nc1nc(=S)c2ncn(C3OC(CO)C(O)C3O)c2[nH]1 (stereo not drawn) returned DNMT1 block 80, SUMO1-SIM PPI inactive, CSN inh inactive, LMPTP block inactive, STEP inh 43 and Scp-1 inhibitor 77.
Screening CCOc1ccccc1NC(=O)COC(=O)C1COc2ccccc2O1 (stereo not drawn) returned DNMT1 block inactive, SUMO1-SIM PPI inactive, CSN inh inactive, LMPTP block inactive and STEP inh inactive.
Screening CC(C)(CN1CCc2ccccc2C1)NS(=O)(=O)c1ccc(Cl)cc1 returned DNMT1 block inactive, SUMO1-SIM PPI 44.6, CSN inh inactive, LMPTP block inactive, STEP inh inactive and Scp-1 inhibitor inactive.
`O=C1c2ccccc2C(=O)N1/N=C/c1ccc(O)c(O)c1O` gave DNMT1 block inactive, SUMO1-SIM PPI inactive, CSN inh inactive, LMPTP block 68.0, STEP inh inactive and Scp-1 inhibitor inactive.
`CCCCCCCCCCCCCCCC[n+]1cccc(C(=O)N(CC)CC)c1` gave DNMT1 block inactive, SUMO1-SIM PPI 38!, CSN inh inactive, LMPTP block inactive, STEP inh inactive and Scp-1 inhibitor inactive.
For O=C1c2ccccc2C(=O)C1c1ccnc2ccccc12 the results were DNMT1 block 56, SUMO1-SIM PPI inactive, CSN inh inactive, LMPTP block inactive, STEP inh inactive and Scp-1 inhibitor inactive.
`Cc1ccc(Cl)cc1NC1=C/C(=N\S(=O)(=O)c2cccs2)c2ccccc2C1=O` gave DNMT1 block 56.8!, SUMO1-SIM PPI inactive, CSN inh inactive, LMPTP block inactive, STEP inh inactive and Scp-1 inhibitor inactive.
For CCN1C(=O)CC(NC2CCN(C(=O)c3ccc(F)cc3)CC2)C1=O (stereo not drawn) the results were DNMT1 block inactive, SUMO1-SIM PPI inactive, CSN inh inactive, LMPTP block inactive, STEP inh inactive and Scp-1 inhibitor inactive.
O=C(O)C1Nc2c(Cl)cc(Cl)cc2C2C=CCC12 (stereo not drawn) was read as DNMT1 block 88, SUMO1-SIM PPI 103, CSN inh inactive, LMPTP block 87, STEP inh 41 and Scp-1 inhibitor 72.
For CCCC(C(=O)O)N1C(=O)/C(=C/c2cccn2C)SC1=S (stereo not drawn) the results were DNMT1 block inactive, SUMO1-SIM PPI inactive, CSN inh 89, LMPTP block inactive, STEP inh inactive and Scp-1 inhibitor inactive.

Screens (PubChem BioAssay)
